Measurements reported in ChEMBL document CHEMBL3621107, “Ring fusion strategy for synthesis and lead optimization of sulfur-substituted anthra[1,2-c][1,2,5]thiadiazole-6,11-dione derivatives as promising scaffold of antitumor agents” (Eur J Med Chem, 2015).

Columns and labels:
Type in all cases: functional
[1] = test system: K562; assay: Cytotoxicity against human K562 cells after 48 hrs by SRB assay; conditions: K562, 48 h
In short: (§1)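 NCI-60 human tumour cell panel screen, second stage, run by the NCI Developmental Therapeutics Program. Compounds were tested at five concentrations (0.01, 0.1, 1, 10 and 100 μM). Percentage growth was plotted against log10 concentration for each cell line. GI50, TGI and LC50 were taken from these dose-response curves.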

[2] = test system: RPMI-8226; assay: Cytotoxicity against human RPMI8226 cells after 48 hrs by SRB assay; conditions: RPMI-8226, 48 h
In short: (§2)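 Second-stage NCI-60 panel run by the NCI Developmental Therapeutics Program, covering nine tumour subpanels. Five concentrations were tested: 0.01, 0.1, 1, 10 and 100 μM. Percentage growth at each level was plotted against log10 drug concentration. GI50, TGI and LC50 were read from these dose-response curves. Subpanel MID values were divided into the full-panel MID to give selectivity ratios.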

[3] = test system: SR; assay: Cytotoxicity against human SR cells after 48 hrs by SRB assay
In short: (§3)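 NCI-60 five-dose study run by NCI DTP at 0.01, 0.1, 1, 10 and 100 µM. Percentage growth at each level was plotted against log10 concentration for each line, and GI50, TGI and LC50 were read from the dose-response curves.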

[4] = test system: NCI-H322M; assay: Cytotoxicity against human NCI-H322M cells after 48 hrs by SRB assay; in short: as §2
[5] = test system: NCI-H460; assay: Cytotoxicity against human NCI-H460 cells after 48 hrs by SRB assay; conditions: NCI-H460, 48 h; in short: as §2
[6] = test system: HCT-116; assay: Cytotoxicity against human HCT116 cells after 48 hrs by SRB assay; conditions: HCT-116, 48 h; for CC50: read-out: LC50 (the source's name); in short: as §1
[7] = test system: HCT-15; assay: Cytotoxicity against human HCT15 cells after 48 hrs by SRB assay; conditions: HCT-15, 48 h; in short: as §1
[8] = test system: HT-29; assay: Cytotoxicity against human HT-29 cells after 48 hrs by SRB assay; conditions: HT-29, 48 h; in short: as §1
[9] = test system: SNB-19; assay: Cytotoxicity against human SNB19 cells after 48 hrs by SRB assay; conditions: SNB-19, 48 h; in short: as §2
[10] = test system: U-251; assay: Cytotoxicity against human U251 cells after 48 hrs by SRB assay; conditions: U-251, 48 h; in short: as §3
[11] = test system: LOX IMVI; assay: Cytotoxicity against human LOXIMVI cells after 48 hrs by SRB assay; conditions: for CC50: read-out: LC50 (the source's name); in short: as §1
[12] = test system: Malme-3M; assay: Cytotoxicity against human MALME-3M cells after 48 hrs by SRB assay; in short: as §1
[13] = test system: M14; assay: Cytotoxicity against human M14 cells after 48 hrs by SRB assay; conditions: M14, 48 h; in short: as §1
[14] = test system: MDA-MB-435; assay: Cytotoxicity against human MDA-MB-435 cells after 48 hrs by SRB assay; conditions: MDA-MB-435, 48 h; in short: as §2
[15] = test system: SK-MEL-2; assay: Cytotoxicity against human SK-MEL-2 cells after 48 hrs by SRB assay; conditions: SK-MEL-2, 48 h; in short: as §2
[16] = test system: SK-MEL-28; assay: Cytotoxicity against human SK-MEL-28 cells after 48 hrs by SRB assay; conditions: SK-MEL-28, 48 h; for CC50: read-out: LC50 (the source's name); in short: as §2
[17] = test system: OVCAR-4; assay: Cytotoxicity against human OVCAR4 cells after 48 hrs by SRB assay; conditions: OVCAR-4, 48 h; in short: as §2
[18] = test system: OVCAR-5; assay: Cytotoxicity against human OVCAR5 cells after 48 hrs by SRB assay; conditions: OVCAR-5, 48 h; in short: as §2
[19] = test system: OVCAR-8; assay: Cytotoxicity against human OVCAR8 cells after 48 hrs by SRB assay; conditions: OVCAR-8, 48 h; for CC50: read-out: LC50 (the source's name); in short: as §2
[20] = test system: NCI/ADR-RES; assay: Cytotoxicity against human NCI/ADR-RES cells after 48 hrs by SRB assay; in short: as §2
[21] = test system: 786-0; assay: Cytotoxicity against human 786-0 cells after 48 hrs by SRB assay; conditions: 786-0, 48 h; in short: as §1
[22] = test system: ACHN; assay: Cytotoxicity against human ACHN cells after 48 hrs by SRB assay; in short: as §1
[23] = Cytotoxicity against human Hs578T cells after 48 hrs by SRB assay; conditions: Hs-578T; in short: as §1
[24] = test system: BT-549; assay: Cytotoxicity against human BT549 cells after 48 hrs by SRB assay; conditions: BT-549, 48 h; in short: as §1
[25] = test system: MDA-MB-468; assay: Cytotoxicity against human MDA-MB-468 cells after 48 hrs by SRB assay; conditions: MDA-MB-468, 48 h; in short: as §2
[26] = Cytotoxicity against human leukemia cells assessed as growth inhibition after 48 hrs by SRB assay; conditions: Leukemia cell
In short: (§4)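 Values come from the NCI-60 five-dose panel (0.01–100 µM). The subpanel MID is the mean GI50 over the lines of that tumour subpanel. The selectivity ratio is the full-panel MID divided by the subpanel MID; 3–6 is rated moderate and >6 high.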

[27] = Cytotoxicity against human colon cancer cells assessed as growth inhibition after 48 hrs by SRB assay; conditions: Cancer cell lines; in short: as §4
[28] = Cytotoxicity against human ovarian cancer cells assessed as growth inhibition after 48 hrs by SRB assay; conditions: Cancer cell lines; in short: as §4
[29] = Cytotoxicity against human renal cancer cells assessed as growth inhibition after 48 hrs by SRB assay; conditions: Cancer cell lines; in short: as §4
[30] = Cytotoxicity against human prostate cancer cells assessed as growth inhibition after 48 hrs by SRB assay; conditions: Cancer cell lines; in short: as §4
[31] = Cytotoxicity against human breast cancer cells assessed as growth inhibition after 48 hrs by SRB assay; conditions: Cancer cell lines; in short: as §4

O=C1c2ccccc2C(=O)c2c1cc(Sc1ccccc1Br)c1nsnc21
GI50 [1]: 18.5 µM | LC50 [1]: > 50 µM | TGI [1]: > 50 µM | GI50 [2]: 11.3 µM | LC50 [2]: > 50 µM | TGI [2]: > 50 µM | GI50 [3]: 17 µM | LC50 [3]: > 50 µM | TGI [3]: > 50 µM | GI50 [4]: > 50 µM | LC50 (concentration causing 50% net cell kill) [4]: > 50 µM | TGI [4]: > 50 µM | GI50 [5]: 36.1 µM | LC50 (concentration killing 50% of cells) [5]: > 50 µM | TGI [5]: > 50 µM | GI50 [6]: 7.87 µM | TGI [6]: 19.9 µM | CC50 [6]: > 50 µM | GI50 [7]: 12.3 µM | LC50 [7]: > 50 µM | TGI [7]: > 50 µM | GI50 [8]: > 50 µM | LC50 [8]: > 50 µM | TGI [8]: > 50 µM | GI50 [9]: 32.2 µM | LC50 [9]: > 50 µM | TGI [9]: > 50 µM | GI50 [10]: 10.9 µM | LC50 [10]: > 50 µM | TGI [10]: 31.7 µM | GI50 [11]: 12.6 µM | TGI [11]: > 50 µM | CC50 [11]: > 50 µM | GI50 [12]: 16.8 µM | LC50 [12]: > 50 µM | TGI [12]: 40.2 µM | GI50 [13]: 17.4 µM | LC50 [13]: > 50 µM | TGI [13]: > 50 µM | GI50 [14]: 9.23 µM | LC50 [14]: 32.7 µM | TGI [14]: 17.4 µM | GI50 [15]: 13.8 µM | LC50 [15]: > 50 µM | TGI [15]: 34.1 µM | GI50 [16]: 20.9 µM | TGI [16]: > 50 µM | CC50 [16]: > 50 µM | GI50 [17]: 2.78 µM | LC50 [17]: 30.1 µM | TGI [17]: 10.1 µM | GI50 [18]: 3.44 µM | LC50 [18]: > 50 µM | TGI [18]: > 50 µM | GI50 [19]: 11.1 µM | TGI [19]: > 50 µM | CC50 [19]: > 50 µM | GI50 [20]: 10.4 µM | LC50 (concentration killing 50% of cells) [20]: > 50 µM | TGI [20]: 36.9 µM | GI50 [21]: 11.2 µM | LC50 (concentration killing 50% of cells) [21]: > 50 µM | TGI [21]: 29.7 µM | GI50 [22]: 12.8 µM | LC50 [22]: > 50 µM | TGI [22]: 32.5 µM | GI50 [23]: 17.8 µM | LC50 [23]: > 50 µM | TGI [23]: > 50 µM | GI50 [24]: 20.5 µM | LC50 [24]: > 50 µM | TGI [24]: > 50 µM | GI50 [25]: 0.95 µM | LC50 [25]: 4.2 µM | TGI [25]: 2 µM | GI50 [26]: 12.8 µM | GI50 [27]: 21.4 µM | GI50 [28]: 11.2 µM | GI50 [29]: 14.5 µM | GI50 [30]: 18.2 µM | GI50 [31]: 9.62 µM

CC(C)Sc1cc2c(c3nsnc13)C(=O)c1ccccc1C2=O
GI50 [1]: 0.26 µM | LC50 [1]: 14.3 µM | TGI [1]: 1.35 µM | GI50 [2]: 0.29 µM | LC50 [2]: > 100 µM | TGI [2]: 1.78 µM | GI50 [3]: 0.31 µM | LC50 [3]: 7.46 µM | TGI [3]: 1.19 µM | GI50 [4]: 2.85 µM | LC50 (concentration causing 50% net cell kill) [4]: 38.7 µM | TGI [4]: 11 µM | GI50 [5]: 2.02 µM | LC50 (concentration killing 50% of cells) [5]: 40.5 µM | TGI [5]: 8.33 µM | GI50 [6]: 0.29 µM | TGI [6]: 1.01 µM | CC50 [6]: 4.22 µM | GI50 [7]: 1.69 µM | LC50 [7]: 40.4 µM | TGI [7]: 6.91 µM | GI50 [8]: 12.2 µM | LC50 [8]: 92.7 µM | TGI [8]: 33.6 µM | GI50 [9]: 3.32 µM | LC50 [9]: 36.3 µM | TGI [9]: 13.1 µM | GI50 [10]: 1.48 µM | LC50 [10]: 6.75 µM | TGI [10]: 3.16 µM | GI50 [11]: 0.34 µM | TGI [11]: 1.31 µM | CC50 [11]: 4.73 µM | GI50 [12]: 1.12 µM | LC50 [12]: 5.03 µM | TGI [12]: 2.38 µM | GI50 [13]: 1.54 µM | LC50 [13]: 6.53 µM | TGI [13]: 3.18 µM | GI50 [14]: 0.2 µM | LC50 [14]: 0.74 µM | TGI [14]: 0.39 µM | GI50 [15]: 0.99 µM | LC50 [15]: 5.87 µM | TGI [15]: 2.42 µM | GI50 [16]: 2.72 µM | TGI [16]: 5.99 µM | CC50 [16]: 18.8 µM | GI50 [17]: 0.36 µM | LC50 [17]: 3.67 µM | TGI [17]: 1.34 µM | GI50 [18]: 2.07 µM | LC50 [18]: 7.94 µM | TGI [18]: 4.05 µM | GI50 [19]: 0.49 µM | TGI [19]: 2.37 µM | CC50 [19]: 9.85 µM | GI50 [20]: 0.52 µM | LC50 (concentration killing 50% of cells) [20]: > 100 µM | TGI [20]: 3.2 µM | GI50 [21]: 2.75 µM | LC50 (concentration killing 50% of cells) [21]: 34.9 µM | TGI [21]: 8.14 µM | GI50 [22]: 1.25 µM | LC50 [22]: 8.5 µM | TGI [22]: 3.26 µM | GI50 [23]: 1.62 µM | LC50 [23]: > 100 µM | TGI [23]: 6.27 µM | GI50 [24]: 2.19 µM | LC50 [24]: 29.8 µM | TGI [24]: 8.38 µM | GI50 [25]: 0.37 µM | LC50 [25]: 4.39 µM | TGI [25]: 1.42 µM | GI50 [26]: 0.25 µM | GI50 [27]: 4.94 µM | GI50 [28]: 1.08 µM | GI50 [29]: 1.58 µM | GI50 [30]: 0.85 µM | GI50 [31]: 1.09 µM
